CHO parental Ca: ATP-evoked calcium signal inhibitors, parental CHO, primary screen, counter-screen for OX1R antagonist project, cell-based, fluorescence, Fluo-8 calcium dye; parental CHO-K1, ATP-induced calcium, Fluo-8 fluorescence; inhibition, % at 5.6 µM; 330,000 compounds, 0.63% hits;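 active = inhibition above that plate's mean sample inhibition plus 3 SD, cut at about 26% in these data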;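 note: 0% = ATP-challenged DMSO wells and 100% = DMSO wells without ATP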
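Test system: untransfected parental CHO cell line. Compound: one dose, 5.6 µM nominal. Detection: intracellular calcium via Fluo-8 no-wash fluorescent dye. Measure: % inhibition. Benchmarks: ATP-challenged DMSO wells low, unchallenged DMSO wells high.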
OX1R antag-1: antagonists of human orexin 1 receptor (OX1R); Orexin/Hypocretin receptor type 1 (Homo sapiens), O43613; OX1R-expressing cells, FRET antagonist read-out; inhibition, % at 6.6 µM; 330,000 compounds, 1.8% hits; in the data active = inhibition mostly above about 38%, no sharp cut-off; inactive = mostly below about 40%;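 note: 0% = agonist challenge alone and 100% = reference antagonist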
TAAR1 agonist: human TAAR1 agonists, primary screen, Fluo-8 calcium fluorescence, CHO RD-HGA16 cells; activation, % at 3 µM; vehicle wells 0%, saturating PEA agonist 100%; 360,000 compounds, 0.99% hits; Trace amine-associated receptor 1 (Homo sapiens), Q96RJ0; AID 624467, 2012;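 active = activation above the mean activation of all test compounds in the run plus 3 SD, cut at about 38% in these data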
Target sequence (Q96RJ0 whole entry, looked up): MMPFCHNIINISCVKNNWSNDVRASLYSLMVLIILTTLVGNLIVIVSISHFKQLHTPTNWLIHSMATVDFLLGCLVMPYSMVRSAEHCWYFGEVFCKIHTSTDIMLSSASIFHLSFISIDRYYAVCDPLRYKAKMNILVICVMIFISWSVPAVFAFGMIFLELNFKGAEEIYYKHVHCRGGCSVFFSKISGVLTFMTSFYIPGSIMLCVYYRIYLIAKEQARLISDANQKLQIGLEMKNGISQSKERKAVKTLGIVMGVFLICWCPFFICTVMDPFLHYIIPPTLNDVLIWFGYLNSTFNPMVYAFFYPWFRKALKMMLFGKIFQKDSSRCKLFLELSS
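test system = CHO RD-HGA16 cells carrying human TAAR1 plus Gα16 | schedule = 17-24 h seeding, 75 min 37 °C dye, 30 min RT | compound dosing = 3 µM single concentration | control set = DMSO and PEA EC100 | replicates = n 1 | signal = Fluo-8 fluorescence, 5 s baseline then 140 s kinetic read | measure = percent activation vs PEA EC100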
TAAR1 antagonist: human TAAR1 antagonists, primary screen, Fluo-8 calcium fluorescence, CHO RD-HGA16 cells. inhibition, % at 3 µM. Trace amine-associated receptor 1 (Homo sapiens), Q96RJ0. antagonist. 360,000 compounds, 1.5% hits. AID 624466, 2012;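 active = inhibition above a per-plate cutoff, the mean inhibition of test compounds on that plate plus 3 SD, cut at about 49% in these data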;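 note: 0% = DMSO plus EC80 beta-PEA response and 100% = DMSO alone without agonist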
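Test system: hTAAR1-expressing CHO RD-HGA16 cells, Gα16-coupled; Probe or stimulus: EC80 β-phenethylamine stimulus; Compound dosing: single nominal final test compound concentration of 3 µM; Timing: 140 s kinetic read after compound, 140 s after agonist; Signal: Fluo-8 calcium-sensitive fluorescence; Measure: % inhibition of agonist calcium response; Controls: DMSO and EC80 PEA controls.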
GPR7 antagonist: GPR7 receptor antagonists, primary screen, cell-based, fluorescence, single concentration; inhibition, % at 4.4 µM; GPR7-expressing cells, fluorescence antagonist assay; 290,000 compounds, 1.1% hits; in the data active = inhibition above about 16%, passing the limit was not always enough;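 note: cells stimulated with the agonist NPW; 0% = agonist with vehicle and 100% = vehicle without agonist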
Target sequence (P48145 whole entry, looked up): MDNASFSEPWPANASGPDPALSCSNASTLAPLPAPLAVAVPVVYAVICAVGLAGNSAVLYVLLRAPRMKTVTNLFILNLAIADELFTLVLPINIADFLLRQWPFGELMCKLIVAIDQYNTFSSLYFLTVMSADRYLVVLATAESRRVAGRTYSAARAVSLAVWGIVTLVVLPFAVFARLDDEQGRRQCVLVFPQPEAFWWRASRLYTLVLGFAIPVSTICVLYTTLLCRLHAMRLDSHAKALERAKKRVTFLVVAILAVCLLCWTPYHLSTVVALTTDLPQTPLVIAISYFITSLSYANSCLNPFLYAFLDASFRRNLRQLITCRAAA
OX1R antag-2: OX1R (HCRTR1) antagonists, primary screen, fluorescence, CHO/OX1R cells, Fluo-8 calcium, orexin A | Orexin/Hypocretin receptor type 1 (Homo sapiens), O43613 | Fluo-8 calcium fluorescence | inhibition, % at 5 µM | 330,000 compounds, 0.43% hits | AID 434989, 2010;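 active = inhibition above its plate's threshold, mean inhibition of all tested compounds on the plate plus 3 SD, cut at about 37% in these data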;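 note: 0% = orexin A challenge wells and 100% = SB-334867-A antagonist wells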
nonsel antag count: nonselective antagonists in TAAR1 counter-screen cells, counter-screen for hTAAR1 antagonist project, cell-based, fluorescence, calcium; shares compounds with TAAR1 antagonist; counterscreen cell line, antagonist mode; inhibition, % at 3 µM; 2,400 compounds, 77% hits; in the data active = inhibition above about 22%;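 note: CHO-Ga16 host cells stimulated with ATP at an EC80 level; 0% = agonist EC80 plus vehicle and 100% = vehicle without agonist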
TAAR1 ant conf: human TAAR1 antagonists, retest of hits, confirmation, cell-based, fluorescence; TAAR1-expressing cells, fluorescence antagonist read-out; inhibition, % at 3 µM; shares compounds with TAAR1 antagonist; 2,400 compounds, 40% hits; in the data active = inhibition above about 49%;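 note: CHO-Ga16 host cells challenged with agonist PEA near its EC80; 0% = agonist at EC80 plus vehicle and 100% = vehicle with no agonist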
Ga16 nonsel ag: calcium activation in Ga16-expressing cells, counter-screen for TAAR1 antagonist project, cell-based, fluorescence; shares compounds with TAAR1 antagonist; 2,400 compounds, 18% hits; agonist counterscreen; AID 651953, 2012; activation, % at 3 µM; in the data active = activation above about 12%;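 note: 0% = vehicle wells and 100% = saturating stimulus response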
TAAR1 ag counter: TAAR1 activation by candidate antagonists – cell-based, fluorescence, counter-screen for TAAR1 antagonist project | AID 651955, 2012 | 2,400 compounds, 2% hits | hTAAR1 cell line, agonist mode | activation, % at 3 µM | shares compounds with TAAR1 antagonist; in the data active = activation above about 37%;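 note: CHO cells stably expressing TAAR1 with calcium dye readout; 0% = DMSO vehicle and 100% = full agonist response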
Active calls of the source: *; nt = no result given. An excerpt weighted towards active compounds, which were near 4.6% of everything screened.

SMILES | CHO parental Ca | OX1R antag-1 | TAAR1 agonist | TAAR1 antagonist | GPR7 antagonist | OX1R antag-2 | nonsel antag count | TAAR1 ant conf | Ga16 nonsel ag | TAAR1 ag counter
Cc1ccccc1OCc1nc2ccccc2c(=O)n1/N=C/c1cn[nH]c1-c1ccccc1 | -18 | 11 | 12 | 64* | -5 | -21 | 27* | 56* | 5 | 7
COc1cccc(/C=C/C(=O)OCC(=O)N2CCCC2)c1OC | -11 | 11 | 2 | -19 | nt | -1 | nt | nt | nt | nt
COc1cc(/C=C2/C(=N)N3C=CSC3=NC2=O)ccc1OCCCOc1c(C)cccc1C | -19 | -1 | 0 | 44 | -1 | -16 | nt | nt | nt | nt
Cn1c(CSCc2ccccc2)nnc1SCC(=O)Nc1nccs1 | 3 | 19 | 8 | 11 | -16 | -14 | nt | nt | nt | nt
COc1ccc(C(C)=O)cc1COC(=O)[C@H](Cc1ccccc1)NC(=O)c1ccco1 | -15 | 17 | 8 | 56* | nt | -20 | 22* | 44 | 10 | 13
C[C@H](O)[C@@H]1C(=O)N2CCc3c([nH]c4c(-c5ccccc5)cccc34)[C@@H]2C[C@@H]1N(C)C(=O)c1ccco1 | nt | nt | 15 | 47 | nt | nt | nt | nt | nt | nt
COc1ccc(C(=O)/C=C/c2ccc(OCc3ccccc3)cc2)cc1CSCC(=O)O | nt | nt | 13 | 62* | -22 | nt | 38* | 54* | 10 | 10
CSc1ccc(/C=C(\C#N)C(=O)NC2CCCCC2C)cc1 (centres undefined) | -29 | 25 | 6 | -20 | 1 | -31 | nt | nt | nt | nt
CCOC(=O)C1(C)CCCN1C(=O)c1snnc1C (centres undefined) | nt | nt | 1 | -18 | nt | nt | nt | nt | nt | nt
COc1ccc(-c2cc(C(=O)N(C)CC(=O)Nc3cccc(F)c3)c3ccccc3n2)cc1 | -1 | 38 | 8 | 82* | nt | -13 | 41* | 61* | 10 | 6
CCOc1ccc(Br)cc1S(=O)(=O)NCC(c1ccc(OC)cc1)N1CCOCC1 (centres undefined) | nt | nt | 18 | 3 | nt | nt | nt | nt | nt | nt
CN1CCN(c2ccccc2NC(=O)c2ccc(OCc3ccccc3)cc2)CC1 | -16 | 7 | 12 | 16 | 4 | -20 | nt | nt | nt | nt
O=C(C[C@H]1C/C=C\CC[C@H](Cc2ccc(F)cc2)C(=O)O[C@@H](c2ccccc2)CNC1=O)N[C@@H](CO)Cc1ccccc1 | -16 | 10 | 33 | 59* | nt | -11 | 35* | 49* | 10 | 12
Cc1ccc(C)c(NC(=O)COc2cccc3c2CCN(Cc2ccccc2)C3=O)c1 | -30 | 6 | 8 | 63* | -9 | -40 | 27* | 39 | 5 | 2
C=CCn1c(=NC(=O)c2cccc(N3C(=O)CCC3=O)c2)sc2cccc(OC)c21 | -11 | 46 | 18 | 74* | -19 | 1 | 27* | 52* | 11 | 10
COc1cc(NC(=O)c2ccc(-c3cccc(F)c3)o2)ccc1NC(=O)c1ccccc1Cl | -12 | 9 | 8 | 55* | nt | -5 | 23* | 37 | 3 | 2
CN(C(=O)c1ccccc1OCc1ccc(Cl)cc1)c1ccccc1 | -7 | 23 | -1 | -25 | -2 | -14 | nt | nt | nt | nt
O=C(Nc1ccccc1)C1=C[C@@H](c2coc3ccccc3c2=O)C[C@@H](OCc2ccc(CO)cc2)O1 | -26 | 27 | 8 | 51* | -12 | -24 | 20 | 25 | 2 | -1
CCOC(=O)C1CCCN(C(=O)CSCc2ccccc2)C1 (centres undefined) | -23 | 10 | 5 | 2 | -4 | -17 | nt | nt | nt | nt
O=C(CSc1ccc(-c2cccs2)nn1)Nc1ccccc1 | 1 | 22 | 4 | -19 | -10 | -7 | nt | nt | nt | nt
C=C(C)C1CCC(C)=C1COC(=O)Nc1ccccc1 (centres undefined) | -27 | 22 | 21 | 53* | -6 | -3 | -2 | 2 | -1 | -3
COc1cccc(CNC(=O)[C@H]2CCCN2C(=O)[C@H]2CCCN2C(=O)c2cccc3ccccc23)c1 | nt | nt | -2 | -7 | nt | nt | nt | nt | nt | nt
CCN(c1ccccc1)S(=O)(=O)c1ccc(NC(=S)NC(=O)c2ccc(Br)o2)cc1 | 0 | 13 | 8 | 64* | -2 | -22 | 33* | 40 | 8 | 0
COc1ccc(-n2ncc3c(N4CCN(Cc5ccccc5)CC4)ncnc32)cc1 | -11 | 8 | 10 | 60* | -11 | -26 | 28* | 50* | 8 | 5
C[C@H](CO)N1C[C@H](C)[C@@H](CN(C)C(=O)Nc2ccc3c(c2)OCO3)Oc2c(NC(=O)Nc3ccc4c(c3)OCO4)cccc2C1=O | -3 | -1 | 24 | 69* | nt | -10 | 31* | 53* | 9 | 9
SMILES | CHO parental Ca | OX1R antag-1 | TAAR1 agonist | TAAR1 antagonist | GPR7 antagonist | OX1R antag-2 | nonsel antag count | TAAR1 ant conf | Ga16 nonsel ag | TAAR1 ag counter
O=C(Nc1ccc2nc(-c3cccs3)[nH]c2c1)c1ccco1 | -10 | 24 | 3 | 10 | -9 | -4 | nt | nt | nt | nt
Oc1ccccc1OCCOc1ccccc1OCCOc1ccccc1O | 13 | 16 | 10 | 79* | 0 | 20 | 35* | 55* | 9 | 9
O=C1CCCc2c1cc(C(=O)Nc1ccc(Br)cn1)c(=O)n2-c1ccccc1 | -16 | 7 | 11 | 106* | -11 | -32 | 1 | -3 | 2 | -1
COC(=O)c1ccc(C(=O)OC)c(NC(=S)N2CCN(C(=O)C3CCCO3)CC2)c1 (centres undefined) | -2 | 15 | 2 | -9 | -16 | -11 | nt | nt | nt | nt
CC(=O)NC(c1cccc(F)c1)c1nc(-c2cccc(C(F)(F)F)c2)cs1 (centres undefined) | nt | nt | 4 | -6 | nt | nt | nt | nt | nt | nt
CCOC(=O)c1c(C)[nH]c(C(=O)COC(=O)c2[nH]c(C)c(C(C)=O)c2C)c1C | -11 | 20 | 29 | 77* | -2 | -8 | 63* | 66* | 15* | 14
Cc1cc(C)cc(Cn2cc(CN3CC(N4CCSCC4)CS3(=O)=O)nn2)c1 (centres undefined) | nt | nt | 1 | -14 | nt | nt | nt | nt | nt | nt
CCOc1ccc(N(C(C)C(=O)Nc2cccnc2)S(C)(=O)=O)cc1 (centres undefined) | -25 | 3 | 2 | -18 | -2 | -9 | nt | nt | nt | nt
Cn1c(=O)c2c(nc(N/N=C/c3cccs3)n2C)n(C)c1=O | -17 | 6 | 1 | -27 | -7 | -28 | nt | nt | nt | nt
C=CCNc1cccc2c1S(=O)(=O)N[C@H](Cc1ccccc1)CO2 | nt | nt | 3 | 12 | nt | nt | nt | nt | nt | nt
